Experimental data published in article PMC6453127 (Biochimica et biophysica acta. General subjects, 2017).
“Also recorded” adds a separate entry of the source.

Legend:
Hsp90α = Hsp90α (Homo sapiens, UniProt P07900); assay: DARTs assay, full-length recombinant Hsp90α, pronase proteolysis; format: binding; details: 200 μM compound
His6-Hsp90β CTD = His6-Hsp90β CTD (Homo sapiens, UniProt P08238); assay: BS3 crosslinking dimerization/oligomerization assay, His6-Hsp90β CTD; format: biochemical; details: 2 μM protein; BS3 crosslinker
Chain of His6-Hsp90β CTD (P08238 530-724): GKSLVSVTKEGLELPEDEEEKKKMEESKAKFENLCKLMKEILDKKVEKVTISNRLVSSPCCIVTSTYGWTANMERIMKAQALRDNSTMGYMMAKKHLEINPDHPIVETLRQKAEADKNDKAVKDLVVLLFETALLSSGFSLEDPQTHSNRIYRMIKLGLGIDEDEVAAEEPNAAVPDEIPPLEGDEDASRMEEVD

BSA = BSA (Bos taurus, UniProt P02769); assay: Crosslinking specificity control with BSA; format: biochemical
Chain of BSA (P02769 25-607): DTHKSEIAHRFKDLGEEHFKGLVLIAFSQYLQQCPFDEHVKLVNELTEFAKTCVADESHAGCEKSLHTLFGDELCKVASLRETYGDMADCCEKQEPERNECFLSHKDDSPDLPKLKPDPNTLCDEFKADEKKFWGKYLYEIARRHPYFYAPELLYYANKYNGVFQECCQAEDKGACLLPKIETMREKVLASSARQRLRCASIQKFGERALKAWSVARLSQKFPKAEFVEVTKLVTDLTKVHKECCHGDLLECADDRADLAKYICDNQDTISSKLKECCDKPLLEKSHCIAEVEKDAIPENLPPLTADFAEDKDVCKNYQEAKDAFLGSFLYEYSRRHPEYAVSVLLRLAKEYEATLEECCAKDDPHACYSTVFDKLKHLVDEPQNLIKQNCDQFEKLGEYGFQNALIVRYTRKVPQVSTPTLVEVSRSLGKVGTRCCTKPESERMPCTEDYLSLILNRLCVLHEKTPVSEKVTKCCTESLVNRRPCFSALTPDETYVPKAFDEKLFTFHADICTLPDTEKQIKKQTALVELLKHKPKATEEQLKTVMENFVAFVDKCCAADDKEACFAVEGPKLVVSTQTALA

DU-145 = assay: NCI-60 screen, DU-145 prostate cancer cell line; format: cell-based, human; details: NCI re-screen
Procedure, shortened: (§1)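 NCI Developmental Therapeutics Program re-screen, 5-concentration dose response. Growth measured by SRB staining.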

Hsp90β [1] = biological target: T1, Hsp90β (Homo sapiens, UniProt P08238); assay: Transcreener ADP Hsp90 ATPase assay; format: biochemical; details: read-out: IC50, Hsp90β ATPase function; 0.5 μM Hsp90β, 250 μM ATP, 37 °C 30 min
T1 sequence (P08238 whole entry): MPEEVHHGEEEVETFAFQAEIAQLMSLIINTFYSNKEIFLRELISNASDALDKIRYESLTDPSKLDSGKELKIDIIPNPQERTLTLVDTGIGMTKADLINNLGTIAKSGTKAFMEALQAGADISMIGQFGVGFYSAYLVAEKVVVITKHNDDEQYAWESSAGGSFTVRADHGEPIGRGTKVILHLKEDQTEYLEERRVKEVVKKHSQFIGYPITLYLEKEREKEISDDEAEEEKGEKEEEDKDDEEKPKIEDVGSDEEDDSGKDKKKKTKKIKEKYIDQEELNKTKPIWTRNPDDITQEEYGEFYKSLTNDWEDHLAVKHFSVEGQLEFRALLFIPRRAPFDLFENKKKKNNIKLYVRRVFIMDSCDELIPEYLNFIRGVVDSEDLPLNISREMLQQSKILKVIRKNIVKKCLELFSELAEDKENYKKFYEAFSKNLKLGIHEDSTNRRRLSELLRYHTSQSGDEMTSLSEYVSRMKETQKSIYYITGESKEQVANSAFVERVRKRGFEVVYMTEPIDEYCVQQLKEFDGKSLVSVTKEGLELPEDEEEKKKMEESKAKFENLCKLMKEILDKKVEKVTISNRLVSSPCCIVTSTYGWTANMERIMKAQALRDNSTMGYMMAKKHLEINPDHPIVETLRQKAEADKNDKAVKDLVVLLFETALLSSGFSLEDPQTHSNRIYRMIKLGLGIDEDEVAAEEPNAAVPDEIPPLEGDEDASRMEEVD

GST-Hsp90α NTD [2] = biological target: T2, GST-Hsp90α NTD (Homo sapiens, UniProt P07900); assay: BS3 crosslinking assay, GST-Hsp90α NTD; format: biochemical; details: 2 μM protein
Procedure, shortened: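 2 μM protein buffer-exchanged into 50 mM NaPO₄ and 150 mM NaCl, then preincubated with compound for 1 h at room temperature. BS3 added at 66–200 μM final for 1 h at RT, then quenched with 50 mM Tris-HCl pH 7.5 for 15 min. Boiled in SDS dye, run on 10% SDS-PAGE, western-blotted and probed with anti-GST antibody.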

Hsp90 CTD = assay: DTT-induced insulin aggregation chaperone assay; format: biochemical; details: 100 μM compound; 10 μM Hsp90 CTD
Procedure, shortened: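 200 μM insulin preincubated with 10 μM Hsp90 CTD, with or without compound, in 10 mM NaPO₄ and 100 mM NaCl at 30 °C for 1 h. Aggregation induced with 20 mM DTT and followed by absorbance at 650 over 40 min in a plate reader.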

LNCaP cells [3] = assay: Cytotoxicity to LNCaP cells; format: cell-based; details: 5 μM; data not shown
[4] = mouse xenograft models; ref http://dtp.cancer.gov; cited from earlier work
full-length Hsp90α = full-length Hsp90α (Homo sapiens, UniProt P07900); assay: BS3 crosslinking assay, full length Hsp90α; format: biochemical; details: 2 μM protein; BS3 crosslinker
Procedure, shortened: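 Full-length Hsp90α used at 2 μM in 50 mM NaPO₄ and 150 mM NaCl, preincubated with compound for 1 h at room temperature. BS3 crosslinker added at 66–200 μM final for 1 h at RT, then quenched with 50 mM Tris-HCl pH 7.5 for 15 min. Analysed by 10% SDS-PAGE and western blot.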

Hsp90β [5] = biological target: T1, Hsp90β; assay: Competitive displacement of FITC-GA; format: binding; details: competitor 3 nM to 3 μM; 60 nM Hsp90β, 5 nM FITC-GA
Lewis lung carcinoma = details: 3.12 mg/kg; Lewis lung carcinoma mouse model; ref http://dtp.cancer.gov; cited from earlier work
GST-Hsp90α CTD [6] = biological target: T3, GST-Hsp90α CTD (Homo sapiens, UniProt P07900); assay: BS3 crosslinking assay, GST-Hsp90α CTD; format: biochemical; details: 2 μM protein; NSC145366 10 μM to 100 μM
Hsp70 = Hsp70 (Homo sapiens, UniProt P0DMV8); assay: Transcreener ADP Hsp70 ATPase assay; format: biochemical; details: 0.5 μM Hsp70; up to 200 μM
Chain of Hsp70 (P0DMV8 whole entry): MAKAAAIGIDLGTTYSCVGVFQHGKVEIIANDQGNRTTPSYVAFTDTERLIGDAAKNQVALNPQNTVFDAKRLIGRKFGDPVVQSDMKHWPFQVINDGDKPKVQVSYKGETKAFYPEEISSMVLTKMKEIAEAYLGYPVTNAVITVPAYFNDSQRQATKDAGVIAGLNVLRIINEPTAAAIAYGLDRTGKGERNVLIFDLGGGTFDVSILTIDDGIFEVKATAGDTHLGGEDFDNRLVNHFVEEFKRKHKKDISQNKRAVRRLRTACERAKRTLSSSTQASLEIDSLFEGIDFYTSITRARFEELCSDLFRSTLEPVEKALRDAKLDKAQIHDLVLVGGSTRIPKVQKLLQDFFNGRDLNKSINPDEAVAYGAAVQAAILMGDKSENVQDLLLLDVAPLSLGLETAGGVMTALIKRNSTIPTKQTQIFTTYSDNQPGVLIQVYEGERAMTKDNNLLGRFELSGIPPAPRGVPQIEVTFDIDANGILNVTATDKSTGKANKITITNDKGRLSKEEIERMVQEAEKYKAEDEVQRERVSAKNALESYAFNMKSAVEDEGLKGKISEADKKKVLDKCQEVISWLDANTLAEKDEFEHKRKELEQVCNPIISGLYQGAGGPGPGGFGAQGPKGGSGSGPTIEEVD
Procedure, shortened: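 Stopped with EDTA stop-and-detect buffer containing ADP² antibody-IRDye QC-1 and 8 nM ADP Alexa594 tracer, 1 h at RT. Endpoint fluorescence intensity read. Three experiments, four-parameter logistic fit.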

Hsp90β [7] = biological target: T1, Hsp90β; assay: Microscale thermophoresis; format: binding; details: read-out: Kd (MST); labeled Hsp90β 40 nM
Hsp90 = assay: Luciferase refolding assay in rabbit reticulocyte lysate; format: biochemical
Procedure, shortened: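 Recombinant luciferase at 100 μg/mL in Tricine pH 7.8 buffer (MgCl₂, DTT, EDTA, 10% glycerol, 10 mg/mL BSA), heat-denatured at 41 °C for 30 min. Then added to rabbit reticulocyte lysate preincubated at 30 °C with compound. Aliquots taken every 15 min for 90 min into luciferase reagent and luminescence read. DMSO at 90 min set to 100%. Triplicate.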

PC3 = assay: NCI-60 screen, PC3 prostate cancer cell line; format: cell-based, human; details: NCI re-screen
Procedure, shortened: as §1

GST-Hsp90α CTD (626–732) = GST-Hsp90α CTD (626–732) (Homo sapiens, UniProt P07900); assay: DARTs assay with GST-Hsp90α CTD; format: binding; details: 200 μM compound
GST-Hsp90α NTD [8] = biological target: T2, GST-Hsp90α NTD; assay: ATP-agarose pulldown, Hsp90 NTD; format: binding; details: 200 μM compound, 6 μM NTD
LNCaP cells [9] = assay: Western blot of Hsp90 clients and heat shock proteins in LNCaP cells; format: cell-based; details: 48 h
Procedure, shortened: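 ATCC LNCaP cells kept in ATCC-recommended medium, authenticated and used within 20 passages. Cells treated for 48 h, trypsinised, PBS-washed and lysed in RIPA with protease inhibitors, 1 mM PMSF, 0.1% Triton X-100 and 1 mM DTT. Protein measured by Bradford before western blot. Band intensities of treated samples expressed as percentage of vehicle.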

GST-Hsp90α CTD [10] = biological target: T3, GST-Hsp90α CTD; assay: ADH aggregation; format: biochemical
Procedure, shortened: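 Reaction: 6.2 μM equine ADH, with or without 500 nM GST-Hsp90α CTD and compound. Aggregation induced at 55 °C, read as absorbance at 360 nm every minute for 90 min. The 90-min endpoint was used, with the mean of ADH alone set to 100%. Three independent experiments.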

GST-Hsp90α NTD (9–236) = GST-Hsp90α NTD (9–236) (Homo sapiens, UniProt P07900); assay: DARTs assay with GST-Hsp90α NTD; format: binding; details: 200 μM compound
GST-Hsp90α CTD [11] = biological target: T3, GST-Hsp90α CTD; assay: ATP-agarose pulldown, Hsp90 CTD; format: binding; details: 200 μM compound, 6 μM CTD

CC(C)(C)CC(C)(C)NCC(O)COc1ccc(C(C)(C)c2ccc(OCC(O)CNC(C)(C)CC(C)(C)C)cc2)cc1.Cl (stereo not drawn) [NSC145366, 1-(4-(2-(4-(2-hydroxy-3-(2,4,4-trimethylpentan-2-ylami-no)propoxy)phenyl)propan-2-yl)phenoxy)-3-(2,4,4-trimethylpentan-2-ylamino)propan-2-ol hydrochloride]
protection of Hsp90α from pronase degradation (DARTs) (Hsp90α): protection of Hsp90α was clearly observed
oligomerization state of His6-Hsp90β CTD (crosslinking) (His6-Hsp90β CTD): even higher order oligomerized species; also recorded: CTD monomer band was eliminated
oligomerization of BSA (BSA): does not induce oligomerization of BSA
GI50 (DU-145): 1380 nM
IC50 (Hsp90β [1]): ~109000 nM
oligomerization of GST-Hsp90α NTD (crosslinking) (GST-Hsp90α NTD [2]): no effect on oligomerization of the NTD
inhibition of CTD chaperone activity, insulin aggregation (Hsp90 CTD): inhibits CTD chaperone activity
cytotoxicity to LNCaP cells (LNCaP cells [3]): completely cytotoxic
toxic dose [4]: ≥ 6.25 mg/kg
oligomerization state of full-length Hsp90α (crosslinking) (full-length Hsp90α): presence of a higher-order oligomer
competition with FITC-GA binding to Hsp90β (Hsp90β [5]): does not compete with FITC-GA binding
antitumor activity, treated/control (Lewis lung carcinoma): 68%
oligomerization state of GST-Hsp90α CTD (crosslinking) (GST-Hsp90α CTD [6]): induced CTD oligomerization increases in a dose dependent manner
inhibition of Hsp70 ATPase function (Hsp70): no inhibitory activity up to 200 μM
Kd (Hsp90β [7]): ~3800 nM
level of inhibition of luciferase refolding compared with Cm A1 (Hsp90; 25 and 50 μM): greater than C-terminal inhibitor Cm A1
luciferase refolding (luciferase activity vs vehicle) (Hsp90; rabbit reticulocyte lysate, 90 min): decreased luciferase activity as compared to vehicle treated lysates
GI50 (PC3): 1850 nM
protection of Hsp90 CTD from pronase degradation (DARTs) (GST-Hsp90α CTD (626–732)): protects the Hsp90 CTD from pronase degradation
inhibition of NTD binding to ATP-agarose (GST-Hsp90α NTD [8]): does not disrupt NTD or CTD binding to ATP
induction of classical heat shock response (Hsp70, Hsp27, Hsp40) (LNCaP cells [9]): not detectable
AR expression level compared to DMSO (LNCaP cells [9]; 1 μM and 3 μM): 50%
Akt expression (LNCaP cells [9]; 1 μM and 3 μM): do not show significant downregulation
BRAF expression (LNCaP cells [9]; 1 μM and 3 μM): do not show significant downregulation
BRCA1 expression level compared to DMSO (LNCaP cells [9]; 3 μM): 15%
Hsp40 expression (LNCaP cells [9]; 3 μM): only appears to induce Hsp40 expression after 48 h cellular treatment at the highest concentration
level of ADH aggregation, dose dependence (GST-Hsp90α CTD [10]; 10 μM to 40 μM): increases the level of ADH aggregation in a dose dependent manner
inhibition of Hsp90 CTD chaperone (anti-aggregation) activity, ADH aggregation assay (GST-Hsp90α CTD [10]; 40 μM compound, 500 nM Hsp90 CTD, 55 °C, end point 90 min): completely eliminates CTD chaperone activity
protection of Hsp90 NTD from pronase degradation (DARTs) (GST-Hsp90α NTD (9–236)): no protection observed
inhibition of CTD binding to ATP-agarose (GST-Hsp90α CTD [11]): does not disrupt NTD or CTD binding to ATP
